Experimental findings from ChEMBL document CHEMBL1130175, “Sulfated galactocerebrosides as potential antiinflammatory agents” (J Med Chem, 1997) are described below.

pIC50: −log10 of the molar value.

The target of the assay is T1, P-selectin (Homo sapiens, UniProt P16109).
T1 sequence (P16109 whole entry): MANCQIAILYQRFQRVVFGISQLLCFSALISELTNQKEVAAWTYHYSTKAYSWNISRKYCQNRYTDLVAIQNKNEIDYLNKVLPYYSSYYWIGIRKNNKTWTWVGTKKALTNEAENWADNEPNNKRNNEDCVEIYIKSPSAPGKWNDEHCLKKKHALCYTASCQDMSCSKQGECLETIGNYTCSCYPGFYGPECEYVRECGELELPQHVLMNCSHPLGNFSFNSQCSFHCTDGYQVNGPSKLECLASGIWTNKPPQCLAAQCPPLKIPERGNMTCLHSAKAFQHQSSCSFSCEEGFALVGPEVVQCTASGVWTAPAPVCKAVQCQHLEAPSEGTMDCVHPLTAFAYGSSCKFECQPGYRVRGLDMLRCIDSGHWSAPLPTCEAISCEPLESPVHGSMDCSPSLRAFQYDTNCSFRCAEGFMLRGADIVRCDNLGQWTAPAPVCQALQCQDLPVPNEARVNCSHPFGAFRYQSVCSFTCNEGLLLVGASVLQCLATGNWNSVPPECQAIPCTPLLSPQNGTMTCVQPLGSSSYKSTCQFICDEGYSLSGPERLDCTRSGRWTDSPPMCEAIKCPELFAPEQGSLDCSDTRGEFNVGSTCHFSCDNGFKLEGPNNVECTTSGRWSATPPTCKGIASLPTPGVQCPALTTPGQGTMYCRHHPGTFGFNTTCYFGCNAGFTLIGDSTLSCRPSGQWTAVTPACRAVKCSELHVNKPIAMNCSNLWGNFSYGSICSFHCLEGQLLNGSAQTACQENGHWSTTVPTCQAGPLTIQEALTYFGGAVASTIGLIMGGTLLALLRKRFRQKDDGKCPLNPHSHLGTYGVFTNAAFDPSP
Kind of assay: In vitro inhibitory concentration against Selectin P in a cell-free binding assay. The procedure, abridged: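 Soluble P-selectin receptor globulin (lectin, EGF and two complement repeat domains fused to an Ig tail), premixed with HRP-conjugated goat anti-human IgG. The complex was incubated on sulfatide-coated ELISA plates with or without test compound, 0.5% DMSO final. Read-out was TMB colour at 450 nm. Eight 2-fold dilutions were tested, mean of duplicates, and IC50 was interpolated from the linear part of the log dose-response curve.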
Regarding `CCCCCCCCCCCCC/C=C/[C@@H](OC(=O)c1ccccc1)[C@H](CO[C@@H]1O[C@@H](COS(=O)(=O)O)[C@@H](O)[C@H](O)[C@@H]1OS(=O)(=O)O)NC(=O)CCCCCCCCCCCCCCC`, the pIC50 (in general, the negative decadic logarithm of the IC50, by convention in mol/L) was 6.05. Consider `CCCCCCCCCCCCC/C=C\C(O)C(CO)NC(=O)O[C@@H]1O[C@H](CO)[C@H](O)[C@H](O)[C@H]1O` (some centres not stated) [GALACTOCEREBROSIDE], for which the pIC50 is < 4.30.

Regarding `CCCCCCCCCCCCC/C=C/[C@@H](O)[C@H](CO[C@@H]1O[C@@H](COS(=O)(=O)O)[C@@H](OS(=O)(=O)O)[C@H](O)[C@@H]1O)NC(=O)CCCCCCCCCCCCCCC`, the pIC50 was 5.77. The figure for `CCCCCCCCCCCCC/C=C/[C@@H](O)[C@H](CO[C@@H]1O[C@@H](COS(=O)(=O)O)[C@@H](O)[C@H](O)[C@@H]1O)NC(=O)CCCCCCCCCCCCCCC` is 4.92; for `CCCCCCCCCCCCC/C=C/[C@@H](O)[C@H](CO[C@@H]1O[C@@H](COS(=O)(=O)O)[C@@H](O)[C@H](O)[C@@H]1OS(=O)(=O)O)NC(=O)CCCCCCCCCCCCCCC` it is 5.92; for `CCCCCCCCCCCCC/C=C/[C@@H](O)[C@H](CO[C@@H]1O[C@@H](CO)[C@@H](OS(=O)(=O)O)[C@H](O)[C@@H]1O)NC(=O)CCCCCCCCCCCCCCC` it is 4.90. `CCCCCCCCCCCCC/C=C/[C@@H](O)[C@H](CO[C@@H]1O[C@@H](CO)[C@@H](O)[C@H](O)[C@@H]1OS(=O)(=O)O)NC(=O)CCCCCCCCCCCCCCC` gave a pIC50 of 5.60. Consider `CCCCCCCCCCCCC/C=C/[C@@H](OC(=O)c1ccccc1)[C@H](CO[C@@H]1O[C@@H](CO)[C@@H](O)[C@H](OS(=O)(=O)O)[C@@H]1OS(=O)(=O)O)NC(=O)CCCCCCCCCCCCCCC`, for which the pIC50 was 7.00. The molecule `CCCCCCCCCCCCC/C=C/[C@@H](O)[C@H](CO[C@@H]1O[C@@H](CO)[C@@H](O)[C@H](OS(=O)(=O)O)[C@@H]1O)NC(=O)CCCCCCCCCCCCCCC` showed a pIC50 of 6.22.

Consider `CCCCCCCCCCCCC/C=C/[C@@H](OC(=O)c1ccccc1)[C@H](CO[C@@H]1O[C@@H](COS(=O)(=O)O)[C@@H](OC(C)=O)[C@H](OS(=O)(=O)O)[C@@H]1OC(=O)c1ccccc1)NC(=O)CCCCCCCCCCCCCCC`, for which the pIC50 is 5.89. The figure for `CCCCCCCCCCCCC/C=C/[C@@H](O)[C@H](CO[C@@H]1O[C@@H](CO)[C@@H](O)[C@H](OS(=O)(=O)O)[C@@H]1OS(=O)(=O)O)NC(=O)CCCCCCCCCCCCCCC` is 7.00; for `CCCCCCCCCCCCC/C=C/[C@@H](O)[C@H](CO[C@@H]1O[C@@H](COS(=O)(=O)O)[C@@H](O)[C@H](OS(=O)(=O)O)[C@@H]1O)NC(=O)CCCCCCCCCCCCCCC` it is 5.62.
